Compounds with a hit are over-represented: about 4.2% of the library has one in this group of screens.
AI-2 QS modul: modulators of Vibrio harveyi AI-2 quorum sensing system; Vibrio harveyi JMH597 AI-2 luminescence/OD600 ratio, 9 h; stronger effect = lower value; strain lacks LuxN and CqsS sensors; 0 = neutral-control median; activity change, % at 7.5 µM; actives 0.4% (n = 300,000); in the data active = activity change below about -75%, passing the limit was not always enough; inconclusive = no clear call, values can overlap the other calls;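 also: luminescence divided by OD600 gain over 9 h not by final OD600 alone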
KCNQ1 inh: human KCNQ1 channel inhibition; B-score at 10 µM; actives 1.3% (n = 310,000); P51787; CHO-K1 KCNQ1, FluxOR thallium flux fluorescence; stronger effect = higher value;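 active = compounds whose thallium flux B-score, printed positive for inhibition, exceeds three library SD while starting fluorescence stays within three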;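 also: channel opened by potassium depolarization with thallium stimulus after 20 min compound exposure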
Mot1-301 SUMO: inhibitors of SUMOylation pathway: yeast Mot1-301 growth rescue | actives 1% (n = 320,000) | S. cerevisiae Mot1-301 growth rescue, ATP luminescence, 38.5C; percent above DMSO median, 100 means doubled | growth rescue, % at 18.8 µM;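 active = every valid replicate shows activation above 250% relative to neutral control wells; inactive = the rest, any valid replicate at or below 250%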;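 also: OY570 slx delta 5 strain wells were the positive control but not used for scaling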
hERG rescue: compounds protecting human hERG from proarrhythmic drug block. CHO-hERG, FluxOR thallium flux, dofetilide IC70 present. Q12809. activation (rescue from dofetilide block), less the hit threshold, % at 10 µM. actives 0.51% (n = 310,000);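 active = activation above the mean of controls blocked by dofetilide plus 5 SD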;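 also: thallium influx through hERG after potassium depolarization seen as dye fluorescence rise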
Target sequence (Q12809 whole entry, looked up): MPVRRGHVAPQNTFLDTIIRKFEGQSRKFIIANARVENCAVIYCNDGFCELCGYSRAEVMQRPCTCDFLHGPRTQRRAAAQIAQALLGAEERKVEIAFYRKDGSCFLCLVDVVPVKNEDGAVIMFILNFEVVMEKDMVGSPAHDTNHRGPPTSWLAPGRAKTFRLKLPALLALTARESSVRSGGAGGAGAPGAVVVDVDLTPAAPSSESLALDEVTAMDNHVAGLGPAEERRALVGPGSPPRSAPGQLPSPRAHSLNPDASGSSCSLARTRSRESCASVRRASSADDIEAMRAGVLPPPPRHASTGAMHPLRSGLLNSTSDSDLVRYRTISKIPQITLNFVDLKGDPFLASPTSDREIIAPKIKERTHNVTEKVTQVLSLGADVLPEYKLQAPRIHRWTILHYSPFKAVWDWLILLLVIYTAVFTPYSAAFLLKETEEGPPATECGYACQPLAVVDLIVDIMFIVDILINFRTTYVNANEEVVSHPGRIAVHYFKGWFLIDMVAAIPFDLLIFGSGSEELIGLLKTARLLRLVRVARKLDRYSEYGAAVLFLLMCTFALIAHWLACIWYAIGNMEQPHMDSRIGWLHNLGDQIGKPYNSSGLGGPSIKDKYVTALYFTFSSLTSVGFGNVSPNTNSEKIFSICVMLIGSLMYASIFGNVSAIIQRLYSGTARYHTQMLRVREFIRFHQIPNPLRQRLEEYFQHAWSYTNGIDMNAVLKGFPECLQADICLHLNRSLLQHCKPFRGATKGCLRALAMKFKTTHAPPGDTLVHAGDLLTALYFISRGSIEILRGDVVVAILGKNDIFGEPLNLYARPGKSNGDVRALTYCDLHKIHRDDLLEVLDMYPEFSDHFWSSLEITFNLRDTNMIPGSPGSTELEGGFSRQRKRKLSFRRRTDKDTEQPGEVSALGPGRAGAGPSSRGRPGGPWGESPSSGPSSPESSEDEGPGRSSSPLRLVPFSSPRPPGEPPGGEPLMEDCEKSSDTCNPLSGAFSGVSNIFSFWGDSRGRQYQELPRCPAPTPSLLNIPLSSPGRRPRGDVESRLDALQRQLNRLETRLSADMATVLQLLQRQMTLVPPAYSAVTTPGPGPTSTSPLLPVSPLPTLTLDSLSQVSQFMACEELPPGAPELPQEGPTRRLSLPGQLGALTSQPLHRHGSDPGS
KCNQ1 act: potentiates or activates the human KCNQ1 potassium channel | P51787 | CHO-K1 KCNQ1, thallium flux FluxOR fluorescence; stronger effect = higher value | B-score at 10 µM | actives 0.35% (n = 310,000) | AID 2648;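 active = fluorescence ratio B-score, a plate-corrected score, at least three library SD, with initial intensity B-score within 5 SD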
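assay system = KCNQ1-transfected CHO-K1 cells | medium = assay buffer with matched DMSO | probe or stimulus = depolarizing K+/Tl+ stimulus, K2SO4 and Tl2SO4 each 12.5 mM in 5x stock | dosing = single dose | incubation = dye 90 min, compound 20 min, room temperature | detection = kinetic FluxOR fluorescence, 10 s baseline plus 110 s post-stimulus | evaluation = ratio B score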
KCC2 mod: KCC2 (human) Cl- transport modulation; Q9H2X9; KCC2 cells, thallium flux FluoZin-2 fluorescence; B-score of Tl+ flux slope (higher = more flux/activation; lower = inhibition) at 10 µM; actives 2.2% (n = 190,000); AID 1456;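 active = thallium flux slope and its plate-corrected score both differing from the plate sample mean at a set confidence after two filtering rounds, in either direction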;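 also: slope of fluorescence scaled to starting intensity during 10 to 20 s after thallium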
KCNQ1 block val: human KCNQ1 channel inhibition, validation assay; shares compounds with KCNQ1 inh; actives 93% (n = 1,600); KCNQ1 cell line, FluxOR thallium flux fluorescence; inhibition, % at 10 µM; AID 588353;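 active = primary screen active, with duplicate mean exceeding buffer control mean plus 3 SD of buffer wells, cut at about 28% in these data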;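 also: 0% = buffer control ratio and 100% = XE991 inhibitor control ratio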
CHO KCNQ1 ctr: activity in parental CHO cells lacking KCNQ1; shares compounds with KCNQ1 inh; parental CHO-K1, FluxOR thallium flux fluorescence ratio; stronger effect = lower value; zero means no signal rise above baseline; fluorescence ratio (Tl flux) at 10 µM; actives 21% (n = 1,600);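 active = mean of duplicate thallium-flux fluorescence ratios in parental host cells more than 5 SD below the buffer control mean, cut at about 0.38 in these data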;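 also: ratio is peak minus minimum fluorescence divided by baseline fluorescence; actives read low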
KCNQ1 APC inh: blocks human KCNQ1 current in automated patch clamp. shares compounds with KCNQ1 inh. KCNQ1-CHO cells. calls only at 10 µM. actives 20% (n = 490). AID 624120;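 active = KCNQ1 current drop exceeding 3 SD of negative control wells, seen in both duplicate runs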;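 also: steady state current during a 2 s step from -80 to +40 mV; negative values mean current inhibition and positive values mean potentiation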
KCNQ2 spec: rat KCNQ2 inhibition in KCNQ1 inhibitor specificity screen; shares compounds with KCNQ1 inh; KCNQ2 cells, FluxOR thallium flux fluorescence; inhibition, % at 10 µM; actives 71% (n = 1,600); AID 651746;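 active = mean percent inhibition of the KCNQ2 thallium signal more than 5 SD above the buffer-only control wells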;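 also: KCNQ2 expressed in CHO cells; 0% = buffer control wells and 100% = XE-991 inhibitor control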
KCNQ1-KCNE1 inh: KCNQ1 inhibitor that also blocks human KCNQ1/KCNE1 channel; actives 77% (n = 1,600); AID 652147; shares compounds with KCNQ1 inh; inhibition, % at 10 µM; KCNQ1/KCNE1 cells, FluxOR thallium flux fluorescence;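 active = mean percent inhibition of duplicate wells above the buffer-only control mean plus 3 SD of those controls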;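 also: 0% = buffer only wells and 100% = XE-991 inhibitor control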
* hit, by the source's call; i = inactive; ? = inconclusive; . = no result given; + = active, no number.

SMILES | AI-2 QS modul | KCNQ1 inh | Mot1-301 SUMO | hERG rescue | KCNQ1 act | KCC2 mod | KCNQ1 block val | CHO KCNQ1 ctr | KCNQ2 spec | KCNQ1-KCNE1 inh | others
CCOC(=O)C1(Cc2cccc(Cl)c2)CCCN(C(=O)CN2C(=O)CSC2=O)C1 (stereo not given) | 14 | i | -8 | -23 | i | . | . | . | . | .
CC(NC(=S)Nc1ccc(OC(F)F)c(Cl)c1)C(C)(C)C (stereo not given) | 15 | 8* | -5 | -16 | i | -0.61 | 60* | 0.49 | i | 36%*
CCOc1ccc(N(CC(=O)NC2CCCCC2)C(=O)CCCC(=O)Nc2ccccn2)cc1 | 11 | i | 289 | -4 | i | . | . | . | . | .
CS(=O)(=O)c1ncc(Cl)c(C(=O)Nc2ccc(OC(F)F)cc2)n1 | ? | 6* | -10 | -21 | i | . | 74* | 0.34* | i | 118%*
CNc1ccccc1C(C)(C)c1cc(-c2cccc(Br)c2)no1 | 36 | 6* | 1 | -22 | i | 0.15 | 122* | 0.46 | 106%* | 117%* | KCNQ1 APC inh=i
O=C1CC(NCCC2=CCCCC2)C(=O)N1c1cccc(Cl)c1Cl (stereo not given) | 21 | i | 34 | -4 | i | . | . | . | . | .
Cc1ccc(C(=O)NC(=S)Nc2ccc(CN3CCCCC3)cc2)c(C)c1 | 20 | 6* | 23 | -14 | i | 1.8 | 58* | 0.49 | 67%* | 63%*
Nc1nc(Cl)cc(N2CCC(c3cc(-c4ccc(Cl)cc4Cl)n[nH]3)CC2)n1 | 50 | 6* | 20 | -15 | i | 0.53 | 136* | 0.37* | 113%* | 174%*
Cc1ccc(NC(=O)Nc2cccnc2)cc1Cl | 17 | 7* | 15 | -17 | i | . | 66* | 0.51 | i | i
O=C(Nc1cccc(Cl)c1)Nc1ccnc(-c2cccnc2)n1 | 13 | 6* | -8 | -9 | i | -0.76 | 74* | 0.52 | i | i
COc1ccc(-c2csc3ncnc(N4CCN(S(=O)(=O)c5cccs5)CC4)c23)cc1 | 35 | 8* | -20 | -21 | i | . | 84* | 0.43 | 100%* | 76%*
Clc1ccc(CN=C(Nc2ccccc2)NC2CCCCC2)cc1 | 15 | 8* | 226 | -8 | i | -0.75 | 48* | 0.46 | i | 38%*
CN(CC(=O)Nc1ccccc1-c1ccccc1)Cc1ccccc1Cl | -17 | 8* | 7 | -6 | i | 0.44 | 76* | 0.38 | 98%* | 122%*
Cc1ccc(NC(=O)c2cccc(C(=O)Nc3ccc(C)c(C)c3)n2)cc1C | 18 | 8* | -20 | -12 | i | . | 0 | 0.44 | 104%* | 36%*
O=C(Nc1ccccc1NC(=O)c1csnn1)c1csnn1 | 19 | i | 331 | -3 | i | -1.1 | . | . | . | .
CCOc1nc(Nc2ccc(OC)c(Cl)c2)nc(N2CCN(c3ccc(OC)cc3)CC2)n1 | 29 | 7* | 9 | -11 | i | . | 114* | 0.48 | 79%* | 144%* | KCNQ1 APC inh=i
Cc1cc(Cl)ccc1NC(=S)NCCc1ccc(Cl)cc1 | ? | 14* | 34 | -5 | i | . | 70* | 0.47 | 79%* | 103%*
CC(C)(C)c1ccc(C(=O)Cn2cnnc2C#N)cc1 | 46 | 6* | 226 | -9 | i | . | 79* | 0.47 | i | 36%*
O=C(c1cc([N+](=O)[O-])[nH]n1)N1CCSCC1 | -7 | i | 27 | -5 | i | 0.056 | . | . | . | .
CCCc1cc(C(=O)N2CCCC(C(=O)c3cc(C)c(OC)c(C)c3)C2)n(C)n1 (stereo not given) | 18 | i | -2 | -14 | i | . | . | . | . | .
CCN1C(=O)N(CC)C(O)(c2ccccc2)C1(O)c1ccccc1 (stereo not given) | 13 | i | 35 | -2 | i | 0.029 | . | . | . | .
O=C(Nc1cccc(Cl)c1)Nc1ccc(Br)cc1F | 24 | 9* | 325 | -13 | i | 0.45 | 52* | 0.55 | i | i
CCC(=O)N1CCc2cc(S(=O)(=O)CCC(=O)Nc3ccc(OC)cc3)ccc21 | 25 | i | 19 | -5 | i | . | . | . | . | .
CC(C)C(NC(=O)c1c(F)cccc1F)C(=O)N1CCN(c2ncccn2)CC1 (stereo not given) | . | . | -9 | . | . | . | . | . | . | .
Cc1nc2ccc(Br)cc2c(-c2ccccc2)c1C(=O)O | 11 | 6* | 16 | -17 | i | . | 0 | 0.49 | 96%* | i
SMILES | AI-2 QS modul | KCNQ1 inh | Mot1-301 SUMO | hERG rescue | KCNQ1 act | KCC2 mod | KCNQ1 block val | CHO KCNQ1 ctr | KCNQ2 spec | KCNQ1-KCNE1 inh | others
Cc1ccc2c(c1)sc(-c1ccc(N(C)C)cc1)[n+]2C | 7 | 16* | 4 | -36 | i | . | + | 0.28* | i | i
CSc1cccc(-c2nnc(NC(=O)c3cccc(N4C(=O)CCC4=O)c3)o2)c1 | 34 | i | -2 | -3 | i | . | . | . | . | .
Cc1cccc(NC(=S)NCCC(c2ccccc2)c2ccccc2)c1 | -6 | i | 3 | -18 | i | -0.36 | . | . | . | .
Cc1cc(N2CCCC2=O)cc(C)c1S(=O)(=O)NCCOc1ccc(C(C)(C)C)cc1 | 29 | 10* | -8 | -18 | i | -0.83 | 138* | 0.43 | 112%* | 141%* | KCNQ1 APC inh=i
COc1ccc(-c2c(C)[nH]n3c(=O)c(Cc4ccccc4)c(C)nc23)cc1OC | 1 | i | 2 | -8 | i | -0.64 | . | . | . | .
CCCCN=C1NC(=O)C(CC(=O)NCCc2ccc(OC)cc2)S1 (stereo not given) | 10 | i | 29 | -13 | i | -1.6 | . | . | . | .
N/C(=N\OC(=O)COc1ccc(Br)cc1)c1cccnc1 | -36 | i | 16 | -10 | i | -0.011 | . | . | . | .
COc1cc(NC(=O)CN2CCN(c3ccccc3F)CC2)cc(OC)c1 | . | . | 14 | . | . | 0.12 | . | . | . | .
CC1C/C(=N/Nc2nc3ccccc3[nH]2)CC(C)(C)C1 (stereo not given) | 14 | i | 3 | -7 | i | 0.74 | . | . | . | .
